RGS4 pot – RGS4 potentiation or activation; HEK293 M3R/inducible RGS4, carbachol calcium flux Fluo4; active compounds read low; B-score at 10 µM; hit rate 0.92% among 310,000; AID 463111;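 active = B-score of the integrated calcium signal more than 4 SD below the library mean, with starting fluorescence not abnormally high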;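 note: negative B-score means reduced calcium response which marks RGS4 activation or potentiation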
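Assay system: HEK293 FlpIn-TREx cells, stable M3R, doxycycline-inducible RGS4 / Probe or stimulus: carbachol, ECmax concentration / Times: overnight RGS4 induction, 30 min dye load 37 °C, 20 min compound RT / Signal: kinetic calcium fluorescence imaging with Fluo4-AM dye, 2 µM / Measure: Agonist-evoked peak-minus-minimum fluorescence over baseline, integrated ratio, B score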
MrgX1 antag – antagonists of human MrgX1 receptor. AID 588676. Q96LB2. MRGX1-HEK293 calcium flux, Fluo-4, BAM8-22 antagonism; active compounds read low. hit rate 1.3% among 310,000. B-score at 10 µM;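 active = calcium-response B-score plate-corrected more than 3 library SD below zero, starting fluorescence within 5 deviations, no agonist response on first addition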;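 note: peak minus trough fluorescence over baseline after final BAM8-22 challenge near maximal dose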
Target sequence (Q96LB2 whole entry, looked up): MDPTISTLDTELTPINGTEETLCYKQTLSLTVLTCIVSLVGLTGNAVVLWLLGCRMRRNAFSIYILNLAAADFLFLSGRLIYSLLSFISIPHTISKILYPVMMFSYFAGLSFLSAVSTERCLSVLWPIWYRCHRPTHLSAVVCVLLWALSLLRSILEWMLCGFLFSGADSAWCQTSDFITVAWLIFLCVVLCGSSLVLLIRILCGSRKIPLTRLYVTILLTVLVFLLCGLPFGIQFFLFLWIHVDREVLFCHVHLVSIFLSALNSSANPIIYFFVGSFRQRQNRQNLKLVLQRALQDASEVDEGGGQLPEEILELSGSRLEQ
MrgX1 agonist – human MrgX1 receptor agonism, primary screen; Q96LB2; MrgX1-HEK293 cells, Fluo-4 calcium fluorescence, agonist mode; active compounds read high; B-score at 10 µM; hit rate 0.44% among 310,000;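 active = calcium response B-score plate-corrected fluorescence ratio at least 3 library SD, with starting fluorescence B-score inside 5 SD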
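Test system: HEK293 cells stably expressing human MrgX1 receptor; amount: 15,000 cells per well; doses: compound delivered in addition one of three; times: overnight plating before 1 h dye loading; detection: Fluo-4 NW calcium-flux fluorescence, kinetic read; read-out basis: B-scored fluorescence response ratio; controls: positive and negative controls per plate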
RGS4 block – human RGS4 inhibition. AID 463165. B-score at 10 µM. hit rate 0.45% among 310,000. P49798. HEK293 M3R/RGS4 inducible, Fluo-4 calcium flux; active compounds read high; triggered by carbachol at its EC20;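 active = B-score, a plate-corrected calcium signal, over three deviations above library mean, with baseline fluorescence within five deviations of library mean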;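 note: RGS4 expression induced by doxycycline in cells with stable M3 receptor; B-score is computed from the integrated fluorescence ratio over baseline after carbachol; higher B-score means a larger calcium signal and so more RGS4 inhibition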
Target sequence (P49798 whole entry, looked up): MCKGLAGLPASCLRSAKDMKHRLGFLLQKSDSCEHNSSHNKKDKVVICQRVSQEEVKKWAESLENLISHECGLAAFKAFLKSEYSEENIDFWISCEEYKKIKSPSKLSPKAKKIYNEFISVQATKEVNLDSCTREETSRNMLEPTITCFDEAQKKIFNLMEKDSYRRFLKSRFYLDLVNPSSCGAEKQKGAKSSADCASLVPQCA
MrgX1 allo act – human MrgX1 positive allosteric modulation, primary screen; B-score at 10 µM; hit rate 0.63% among 310,000; MrgX1-HEK293, Fluo-4 calcium flux, FDSS; active compounds read high;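 active = plate-corrected calcium response at least 3 library SD above typical, normal starting fluorescence, not activating the receptor alone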;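 note: compound read alongside a low EC10 to EC30 dose of BAM8-22 agonist; peak minus trough fluorescence over baseline measured at the second addition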
MrgX1 allo conf – human MrgX1 positive allosteric modulation, re-confirmation; shares compounds with MrgX1 allo act; MrgX1-HEK293, Fluo-4 calcium fluorescence, FDSS; activation (ratio percentage), % at 10 µM; hit rate 13% among 1,200; AID 602413;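 active = ratio at least 3 SD above the weak peptide control, stable starting fluorescence, no direct agonism earlier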;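 note: compound followed by low BAM8-22 agonist challenge near EC20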
MrgX1 antag conf – reconfirmed antagonist of human MrgX1 receptor signaling. MrgX1-HEK293, BAM8-22 calcium flux, Fluo-4; active compounds read low. remaining BAM8-22 calcium response % of control (active compounds read low), % at 10 µM. AID 602420. hit rate 19% among 2,300. shares compounds with MrgX1 antag;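 active = remaining agonist calcium response no higher than 100% minus 3 SD of agonist-only control wells, with starting fluorescence near control levels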;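 note: agonist BAM8-22 given at a near maximal EC90 to ECmax level; peak minus minimum fluorescence divided by baseline after agonist addition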
HEK293 Ca flux – counter-screen for MrgX1 antagonists: effect in parental HEK293 cells | Fluo-4 calcium fluorescence, FDSS | shares compounds with MrgX1 antag | hit rate 2% among 4,000 | fluorescence ratio F(max-min)/F0 at 10 µM;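 active = duplicate-averaged calcium fluorescence ratio at least three times the standard deviation of buffer wells, a nonspecific response in parental cells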
HEK293 Ca counter – activity in parental HEK293 cells without MrgX1. shares compounds with MrgX1 antag. fluorescence ratio F(max-min)/F0 at 10 µM. hit rate 0.4% among 4,000. parental HEK293 calcium flux, Fluo-4 fluorescence ratio; active compounds read high;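 active = calcium fluorescence ratio, averaged over duplicates, at least 3 SD of the buffer-well ratio, meaning a nonspecific response in receptor-free cells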;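 note: untransfected parental HEK293 lacking MrgX1 used as counterscreen for MrgX1 allosteric activators; fluorescence change taken during the second addition on a kinetic imager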
HEK293 Ca cntr2 – activity in parental HEK293 cells lacking MrgX1 receptor | hit rate 8.7% among 4,000 | shares compounds with MrgX1 antag | Fluo-4 calcium fluorescence (FDSS); active compounds read high | fluorescence ratio F(max-min)/F0 at 10 µM;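 active = calcium fluorescence ratio at least three times the spread of buffer wells, meaning a non-specific response in parental cells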
* hit, by the source's call; i = inactive; / = not tested or not shown. This is a sample that favours compounds with a hit; in the whole collection about 3.5% have one here.

SMILES | RGS4 pot | MrgX1 antag | MrgX1 agonist | RGS4 block | MrgX1 allo act | MrgX1 antag conf | HEK293 Ca flux | HEK293 Ca counter | HEK293 Ca cntr2 | others
O=C(NCCc1ccccc1)C(NS(=O)(=O)c1cccc2nsnc12)c1ccccc1 (stereo not given) | i | -4.7* | i | i | i | i | i | i | i
Cc1ccc(S(=O)(=O)NCCN=Cc2ccc(N(C)C)cc2)cc1 | i | i | i | i | i | / | / | / | /
Clc1ccc(-c2nnsc2SCc2ccccc2)cc1 | i | i | i | i | i | / | / | / | /
CC1Cc2ccccc2N1C(=O)CSc1nc2cc3c(cc2cc1C#N)OCO3 (stereo not given) | / | -8.5* | i | / | i | i | i | i | i
CC(C)C(NC(=O)c1c(F)cccc1F)C(=O)NCCc1ccc(S(N)(=O)=O)cc1 (stereo not given) | i | i | i | i | i | / | / | / | /
CC(C)/C=C/C(=O)N1CCCC(N2CCN(c3ccccc3F)CC2)C1 (stereo not given) | i | i | i | i | i | / | / | / | /
CC(NC(=O)C1CCN(S(=O)(=O)c2cccc3cccnc23)CC1)c1ccccc1 (stereo not given) | i | i | i | i | 6.5* | / | i | i | i | MrgX1 allo conf=i
CC1(C)CC(=O)c2sc(NS(=O)(=O)c3ccc(Br)cc3)nc2C1 | i | i | i | i | 13* | / | i | i | i | MrgX1 allo conf=i
Cc1n[nH]c(=O)c2c(NC(=O)CSc3ccccc3Cl)oc(C)c12 | i | i | i | i | i | / | / | / | /
CC(=O)N1c2ccc(S(=O)(=O)N(C)C3CCCCC3)cc2CC1C (stereo not given) | i | i | i | i | i | / | / | / | /
CCOC(=O)c1ccc(NC(=O)c2ccc3c(c2)C(=O)N(Cc2cccnc2)C3=O)cc1 | i | i | i | i | i | / | / | / | /
CCOc1ccccc1NC(=O)CCC(=O)Nc1ccc2nc(N3CCN(C)CC3)cc(C)c2c1 | i | -5.1* | i | i | i | i | i | i | i
Cc1ccc(S(=O)(=O)ON2C(=O)c3ccccc3C2=O)c(C)c1 | / | i | i | / | 36* | / | i | i | i | MrgX1 allo conf=i
CN(C)CCN(C(=O)c1ccc(S(=O)(=O)N(C)C)cc1)c1nc2cc3c(cc2s1)OCCO3 | i | i | i | i | i | / | / | / | /
CN1C2CCC1CC(NC(=O)c1ccc(Cl)cc1)C2 (stereo not given) | i | i | i | i | i | / | / | / | /
C=CCn1c2ccccc2n2nc(C)c(=O)nc12 | i | i | i | i | i | / | / | / | /
Cc1ccc(N(C(=O)c2csnn2)C(C(=O)NC2CCCC2)c2ccccn2)cc1 (stereo not given) | i | i | i | i | i | / | / | / | /
CCN1C(=O)[C@H]2[C@@H](c3ccc(C)cc3)N3C(=O)N(c4cccc(Cl)c4)C(=O)[C@@]3(Cc3ccc(Cl)cc3)[C@H]2C1=O | / | i | i | / | i | / | / | / | /
O=C(CCN1C(=O)[C@@H]2Cc3ccccc3CN2C1=O)N[C@H](Cc1ccccc1)C(=O)O | i | i | i | i | i | / | / | / | /
CC1S/C(=N/N=C/c2cccs2)NC1=O (stereo not given) | i | i | i | i | i | / | / | / | /
CCOc1ccc(NC(=O)c2ccc3c(c2)CCN3S(C)(=O)=O)cc1 | i | i | i | i | i | / | / | / | /
COc1ccc(NC(=O)CSc2nnc3c4c(nc(-c5ccccc5)n23)CC(C)(C)OC4)cc1 | i | -7.2* | i | i | i | i | i | i | i
CCCc1cc(-c2n[nH]c(=S)n2CC(C)C)cs1 | i | i | i | i | i | / | / | / | /
COc1ccccc1NC(=O)c1oc2ccccc2c1NC(=O)c1ccco1 | i | -5.2* | i | i | i | 77%* | i | i | i
Cc1ccccc1-c1nc(CS(=O)(=O)CC(=O)NCCN2CCCC2)c(C)o1 | i | i | i | i | i | / | / | / | /
SMILES | RGS4 pot | MrgX1 antag | MrgX1 agonist | RGS4 block | MrgX1 allo act | MrgX1 antag conf | HEK293 Ca flux | HEK293 Ca counter | HEK293 Ca cntr2 | others
CC(C)(C)N(Cc1ccccc1)C(=O)COC(=O)CSc1ccc([N+](=O)[O-])cc1 | i | -9.9* | i | i | i | i | i | i | i
CC(=O)c1sc2nsc(SCCN3CCCCC3)c2c1N | i | -5.2* | i | i | i | i | i | i | 52*
Cc1ccc(Cn2ncc3c(N4CCN(Cc5ccc(Cl)cc5)CC4)ncnc32)cc1 | i | -12* | i | i | 8.4* | 84%* | i | i | i | MrgX1 allo conf=i
COc1ccc(Br)cc1C(=O)Nc1cccc(NC(=O)c2ccco2)c1 | i | i | i | i | i | / | / | / | /
COCCn1c(C)cc(C(=O)CSc2ncn[nH]2)c1C | i | -5.1* | i | i | i | i | i | i | i
O=C(c1ccc(N2CCN(C(=O)c3cccc(F)c3)CC2)cc1)c1cccc(F)c1 | i | -4.6* | i | i | i | i | i | i | i
O=S(=O)(Nc1nc2ccccc2s1)c1cc(F)ccc1F | i | i | i | i | i | / | / | / | /
Cc1cc2ccccn2c1C(=O)c1ccc([N+](=O)[O-])o1 | i | i | i | i | i | / | / | / | /
O=C(CSc1ccccc1F)NCCCN1CCCC1=O | i | i | i | i | i | / | / | / | /
O=C(CC1C(=O)NC2CCCCC2N1C(=O)c1ccc(F)cc1)Nc1ccccc1 (stereo not given) | i | -4.8* | i | i | i | i | i | i | i
O=C(Cc1c(F)cccc1Cl)Nc1nc2ccccc2s1 | i | i | i | i | 21* | / | i | i | i | MrgX1 allo conf=i
O=C(NCc1ccco1)C1CCCN1C(=O)Nc1ccccc1Cl (stereo not given) | i | -12* | i | i | i | i | i | i | i
Cc1ccc2[nH]c(C(=O)N3CCCCC3)cc2c1 | i | i | i | i | 17* | / | i | i | i | MrgX1 allo conf=i

Screening data (PubChem BioAssay)
